Published values of several laboratories.
Compare with care: the assays were run in different laboratories.
Target: NT-3 growth factor receptor (NTRK3, Homo sapiens, UniProt Q16288)

`COCCOc1nc(-c2ccc(Cl)nc2)nc2c1CN(C(=O)c1ncn3ccccc13)CC2` gave a remaining binding of 100% (cell-free assay, competition with immobilised ligand; 0.1 µM).
With `N#CCCc1ccc2c(c1)-c1[nH]c3ccc([N+](=O)[O-])cc3c1CC(=O)N2` the remaining signal was 61.2% (cell-free assay; 0.5 µM).
For `Cc1ccc(C(=O)Nc2ccc(CN3CCN(C)CC3)c(C(F)(F)F)c2)cc1C#Cc1cnc2cccnn12`, the remaining signal was 26% (cell-free assay; 23.5 nM).
`O=C(Nc1ccc(F)cc1)Nc1cccc(C(=O)Nc2ccc3[nH]ncc3c2)c1` has an inhibition of 13% (enzyme activity, inhibitor, FRET; 1 µM).
For `COc1cc2ncnc(Nc3ccc(F)c(Cl)c3)c2cc1OCCCN1CCOCC1`, the remaining signal was 103% (cell-free assay; 0.5 µM).
With `O=C(Nc1ccc2[nH]ncc2c1)c1cccc(NC(=S)Nc2cc(C(F)(F)F)cc(C(F)(F)F)c2)c1` the inhibition was 11.8% (enzyme activity, inhibitor, FRET; 1 µM).
For `CN(C(=O)c1ccccc1)c1cc(N(C)c2ccc3c(c2)CCc2ccc(C(=O)NCCN4CCOCC4)cc2C3=O)ccc1F`, the remaining binding was 90% (cell-free assay, competition with immobilised ligand; 1 µM).
With `Cc1cnc(NC2CCOCC2)nc1-n1cnc(C(=O)NC(CN)c2cc(F)cc(Cl)c2)c1` (stereo not shown) the remaining activity was 93% (enzyme activity, inhibitor, radiometric; 1 µM).
For `COc1cc(Cl)c(C(=O)N[C@@H](CN[C@H]2CC[C@@H](N)CC2)Cc2ccc(C#N)cc2)cc1-c1ccc(CN[C@H](C)c2ccc(C)cc2)o1`, the remaining activity was 96% (enzyme activity, inhibitor; 1 µM).
`Nc1ncnc2occ(-c3ccc(NC(=O)Nc4cc(C(F)(F)F)ccc4F)cc3)c12` gave a remaining signal of 0.25% (cell-free assay; 20 µM).
With `O=C(Nc1cnn(-c2csc(C(=O)NC3COC3)c2)c1)Nc1ccccc1Cl` the remaining activity was 64.3% (enzyme activity, inhibitor; 5 µM).
`O=C(Nc1cnn2ccc(N3CCC[C@@H]3c3cc(F)ccc3F)nc12)N1CC[C@H](O)C1` has an inhibition of 100% (enzyme activity, inhibitor, FRET; 1 µM).
For `Cc1c(NC(=O)c2cc(C(N)=O)nc3cc(F)ccc23)c(C(F)(F)F)nn1Cc1ccc(C(C)(C)C)cc1`, the remaining binding was 100% (cell-free assay, competition with immobilised ligand; 1 µM).
For `O=C1NC(=O)c2cc(Nc3ccc(F)cc3)c(Nc3ccc(F)cc3)cc21`, the remaining signal was 95.6% (cell-free assay; 0.5 µM).
`O=C(Nc1ccc(I)cc1)Nc1cccc(C(=O)Nc2ccc3[nH]ncc3c2)c1` gave an inhibition of 14.6% (enzyme activity, inhibitor, FRET; 1 µM).
`C[C@@]1(Cc2ccc(C#N)cc2)C(=O)N(c2cc(Cl)cc(Cl)c2)c2ncc(C(=O)NC3(c4nc(C5CCC5)no4)CC3)n21` has a remaining binding of 100% (cell-free assay, competition with immobilised ligand; 1 µM).
For `O=C(Nc1ccccc1)Nc1cccc(C(=O)Nc2ccc3[nH]ncc3c2)c1`, the inhibition was 12.7% (enzyme activity, inhibitor, FRET; 1 µM).
`CS(=O)(=O)NCC[C@H](NC(=O)c1cncc2c1cnn2-c1ccc(F)cc1)c1ccnc(S(C)(=O)=O)c1` has a remaining binding of 100% (cell-free assay, competition with immobilised ligand; 1 µM).
With `Cc1ccc(Nc2nccc(N(C)c3ccc4c(C)n(C)nc4c3)n2)cc1S(N)(=O)=O` the remaining signal was 87.8% (cell-free assay; 0.5 µM).
`O=C(O)[C@H]1[C@H](Cn2nnc3ccccc3c2=O)CC[C@@H]1C(=O)c1ccc(OCCC2CCOCC2)cc1` gave a remaining binding of 82% (cell-free assay, competition with immobilised ligand; 1 µM).
For `CC(C)(C)c1nc(-c2cccc(NS(=O)(=O)c3c(F)cccc3F)c2F)c(-c2ccnc(N)n2)s1`, the remaining activity was 93% (enzyme activity, inhibitor, radiometric; 1 µM).
`CN1CCN(c2ccc(C(=O)Nc3n[nH]c4ccc(Cc5cc(F)cc(F)c5)cc34)c(NC3CCOCC3)c2)CC1` gave an inhibition of 99.8% (enzyme activity, inhibitor, FRET; 1 µM).
The remaining binding of `O=C(NC[C@@H]1[C@H]2CN(C(=O)OCc3cc(C(F)(F)F)cc(C(F)(F)F)c3)C[C@@H]12)c1ccc2[nH]nnc2c1` is reported as 91% (cell-free assay, competition with immobilised ligand; 1 µM).
The inhibition of `O=C(Nc1cccc(C(=O)Nc2ccc3[nH]ncc3c2)c1)Nc1ccccc1F` is reported as 26.3% (enzyme activity, inhibitor, FRET; 1 µM).
`CN(C)C(=O)Cn1cc(-c2nc([C@@](C)(c3ccc(-c4cnc(N)nc4)cc3)C3CC3)no2)cn1` gave a remaining binding of 92% (cell-free assay, competition with immobilised ligand; 1 µM).
